The text below walks through data of PubChem BioAssay.

Test [1] in a line: inhibitors of TNFa-induced NFkB p65 translocation, primary screen, imaging, HUVEC, MLSMR starter and 10KST1 sets (AID 438;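 active = inhibition above 20% together with a positive visual image hit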;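 note: compound added about 3h40 before a 20 min TNFalpha stimulation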;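 for inhibition: signal is the nuclear over cytoplasmic p65 intensity ratio per well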). As to conditions: HUVEC TNFa-induced p65 nuclear translocation; cell count: measured here: nuclei count (cytotoxicity indicator), at 2.08 µM; inhibition: at 2 µM, stronger effect = higher value, 0% TNFa-plus-vehicle, 100% no-TNFa wells.
A short description of test [2]: endothelial E-selectin expression blockers – imaging, HUVEC, immunofluorescence, MLSMR starter and 10KST1 sets, primary screen (AID 487;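 active = visually confirmed hit in the image check and inhibition above 20%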;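 for inhibition: signal is fraction of cell area covered by stained E-selectin grains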;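 for nuclei count: 100% = median nuclei count of all wells on the same plate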). The conditions noted are these: HUVEC TNFalpha-induced E-selectin immunofluorescence imaging, at 2 µM; inhibition: stronger effect = higher value; nuclei count: measured here: cell number, toxicity.
Test [3] is described as follows: Primary imaging screen for DUSP6 inhibitors that restore phospho-Erk in transfected HeLa cells, chemical complementation (AID 609;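 active = compounds giving at least 50% inhibition in the cell-based MKP-3 phosphatase rescue imaging test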;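 for inhibition: phospho-Erk level distribution per well compared with pooled transfected vehicle control wells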). The conditions noted are these: HeLa MKP-3 transfected, phospho-Erk imaging KS statistic, at 10 µM, cells stimulated with TPA for 15 min.
The target of test [4] is Dual specificity protein phosphatase 6 (Homo sapiens) (UniProt Q16828). Described as above. The conditions noted are these: HeLa MKP-3 transfected, phospho-Erk imaging KS statistic; at 10 µM; stronger effect = higher value; cells stimulated with TPA for 15 min.
Test [5] addresses Voltage-gated potassium channel subunit beta-2 (Rattus norvegicus) (UniProt P62483). Put plainly: inhibitors of rat Kvbeta2 reductase activity – biochemical, NADPH fluorescence, primary screen (AID 622;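 active = fluorescence slope higher than the sample average by over 3 SD, cut at about -0.22 in these data, passing the limit was not always enough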;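 note: slope of raw intensity against log time taken from 70 to 1610 s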). The conditions noted are these: recombinant KvBeta, 4-cyanobenzaldehyde reduction, at 10 µM, stronger effect = higher value.
For test [6] the target is unchanged. Put plainly: enhancers of rat Kvbeta2 NADPH turnover – biochemical, NADPH fluorescence, primary screen (AID 623;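 active = NADPH fluorescence slope more negative than the mean of all samples by about 3 SD, 99.7% confidence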;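 note: fluorescence intensity change per second fitted from 20 to 320 s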). As to conditions: Recombinant KvBeta, NADPH fluorescence decrease slope, 10 min; at 10 µM; stronger effect = lower value.
Test [7] has as its target Muscarinic acetylcholine receptor M4 (Homo sapiens) (UniProt P08173). Briefly: M4-linked GIRK flux change, two-sided – cell-based, HEK293 M4/GIRK, thallium flux, BTC-AM, M4 allosteric agonist project, primary screen (AID 625;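 active = fluorescence slope after compound addition differing from the mean of all tested samples at 99.7% confidence, mostly higher but some lower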;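 note: thallium influx through GIRK channels coupled to M4 in HEK293 cells with BTC-AM dye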). The conditions noted are these: at 10 µM, actives lie on both sides. In outline: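 System: HEK293 cells with M4 receptor and GIRK channels | Incubation: Cells overnight at 37 °C, BTC-AM loading 1 h, reads 2 min total | Technique: Kinetic BTC-AM fluorescence sampled at 1 Hz, 10 s pre-addition baseline | Measure: Post-addition slope, 15–24 s, of baseline-normalized fluorescence | Control set: Carbachol positive, DMSO negative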

Test [8] in a line: inhibitors of larval lipid processing in zebrafish, primary screen, whole organism, PED6 fluorescence, gall bladder and intestine (AID 686).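 Note: larvae 5 to 7 days old with five fish per well; signal comes from phospholipase A2 cleavage of quenched PED6 carried via bile; overnight exposure to compound and PED6 before scoring.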 As to conditions: Zebrafish larvae PED6 lipid processing, fluorescence scoring; screened at 20 µM (by protocol). In outline: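 Test system – live zebrafish larvae aged 5-7 days, whole organism · Buffer or medium – E3 fish medium · Reagent – quenched phospholipase substrate PED6, 100 nM final, ingested by larvae · Doses – 20 µM single dose · Incubation – overnight compound and PED6 incubation · Technique – visual fluorescence microscopy scoring of gall bladder, gut · Read-out basis – visual per-well fluorescence inhibition score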

Test [9] in a line: loss of swimming-algae plug formation – whole organism, Chlamydomonas reinhardtii, WT vs cilia-less mutant, absorbance, 96-well, primary screen (AID 463189;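 active = inhibition at or above 50% relative to wild type and mutant plate controls; inactive = inhibition below 50%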;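 note: 0% = wild type cc124 cells in DMSO and 100% = ciliumless bld1 mutant cells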). The conditions noted are these: Chlamydomonas reinhardtii gravitaxis, OD600 absorbance, 2 days; at 10 µM; stronger effect = higher value.
The mark [10] stands for this setting: measured here: cell density z-score.
Where [11] appears, read: measured here: nuclear c-Myc green intensity z-score.
[12] abbreviates: measured here: nuclear pErk red intensity z-score, stronger effect = higher value.

Activity calls are given as the source filed them.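 Rule for the calls, unless noted: active = a full or partial loss of lipid-probe fluorescence in the fish gall bladder, intestine or both, judged by eye; inactive = no fluorescence loss, or compound toxic to the fish.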

Chain of Voltage-gated potassium channel subunit beta-2 (Rattus norvegicus) (P62483 whole entry, looked up): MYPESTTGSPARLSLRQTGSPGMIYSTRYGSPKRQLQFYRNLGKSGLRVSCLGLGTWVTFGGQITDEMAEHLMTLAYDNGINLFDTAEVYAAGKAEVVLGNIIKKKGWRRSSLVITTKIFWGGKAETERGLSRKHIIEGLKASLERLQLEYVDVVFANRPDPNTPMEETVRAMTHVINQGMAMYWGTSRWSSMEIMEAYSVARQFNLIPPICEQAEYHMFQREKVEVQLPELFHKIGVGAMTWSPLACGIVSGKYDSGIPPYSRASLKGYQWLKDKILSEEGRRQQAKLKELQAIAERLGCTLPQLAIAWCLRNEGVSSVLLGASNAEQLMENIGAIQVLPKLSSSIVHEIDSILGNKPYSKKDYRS
Chain of Dual specificity protein phosphatase 6 (Homo sapiens) (Q16828 whole entry, looked up): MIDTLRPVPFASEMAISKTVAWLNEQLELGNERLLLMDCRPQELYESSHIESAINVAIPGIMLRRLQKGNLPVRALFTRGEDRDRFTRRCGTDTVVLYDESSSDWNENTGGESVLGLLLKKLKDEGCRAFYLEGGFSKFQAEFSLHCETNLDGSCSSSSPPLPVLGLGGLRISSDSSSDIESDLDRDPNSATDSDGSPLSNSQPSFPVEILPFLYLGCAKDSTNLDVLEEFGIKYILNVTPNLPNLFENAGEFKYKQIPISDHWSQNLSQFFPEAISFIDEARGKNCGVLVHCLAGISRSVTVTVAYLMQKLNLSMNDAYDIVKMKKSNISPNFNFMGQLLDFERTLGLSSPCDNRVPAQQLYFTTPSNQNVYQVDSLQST
Chain of Muscarinic acetylcholine receptor M4 (Homo sapiens) (P08173 whole entry, looked up): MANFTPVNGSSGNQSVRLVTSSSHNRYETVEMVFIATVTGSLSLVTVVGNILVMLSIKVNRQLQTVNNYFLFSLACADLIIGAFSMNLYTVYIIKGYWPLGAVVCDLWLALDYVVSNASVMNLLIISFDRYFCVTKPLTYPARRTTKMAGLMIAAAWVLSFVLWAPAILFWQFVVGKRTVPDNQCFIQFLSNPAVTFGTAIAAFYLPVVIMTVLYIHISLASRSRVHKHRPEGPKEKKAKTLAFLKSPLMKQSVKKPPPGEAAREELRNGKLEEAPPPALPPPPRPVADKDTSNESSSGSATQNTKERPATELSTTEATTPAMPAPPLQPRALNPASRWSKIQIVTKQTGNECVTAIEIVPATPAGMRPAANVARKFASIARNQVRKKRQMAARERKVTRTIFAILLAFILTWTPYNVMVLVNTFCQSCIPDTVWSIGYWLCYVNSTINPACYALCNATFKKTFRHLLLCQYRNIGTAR

Regarding `COc1ccc(/C(O)=C2\C(=O)C(=O)N(CCN(C)C)C2c2cccc(OC)c2OC)cc1Cl` (stereo unspecified), in test [1], the cell count is 629. Moreover, the inhibition in [1] is -9.8% (inactive); in test [2] it was -43.6% (inactive); in test [4], 11.4% (inactive); in test [9] it was 10.3% (inactive). Further, the nuclei count in [2] is 170%. The values for the z-score in test [3] (setting [10]), in test [3] (setting [11]) and in test [3] (setting [12]) were -0.541, -0.411 and -0.226, respectively. Further, the fluorescence slope in test [5] was -0.443 (inactive); in test [7], 0.00451 (inactive). Besides, the NADPH fluorescence slope in test [6] was -3.1e-05 (inactive). Moreover, the call in test [8] was inactive.

`CCOC(=O)C(O)(C1C(=O)CC(C)(C)CC1=O)C(F)(F)F` (stereo unspecified): the cell count in test [1] is 681. Moreover, the inhibition in test [1] is -12.6% (inactive); in test [2] it was -174% (inactive); in [4], -9.53% (inactive); in test [9], 3.71% (inactive). This compound showed a nuclei count in test [2] of 160%. For the same compound, the z-score is -0.979 in test [3] (setting [10]), 0.326 in test [3] (setting [11]) and 3.57 in test [3] (setting [12]). Besides, the fluorescence slope was -0.44 (inactive) in test [5] and 0.00523 (inactive) in [7]. For the same compound, the NADPH fluorescence slope in [6] was -4.6e-05 (inactive). In addition, the result in test [8] was inactive.

In the case of `CC(C)CCNc1nc2c(cc1C#N)COC(C)(C)C2`, in test [1], the cell count was determined as 536. The inhibition in [1] was -6.5% (inactive); in test [2], -22.1% (inactive); in test [4], 22.1% (inactive); in test [9], -19.8% (inactive). For the same compound, the nuclei count in test [2] stood at 143%. For the same compound, the results for the z-score in test [3] (setting [10]), in test [3] (setting [11]) and in test [3] (setting [12]) were 1.89, -0.595 and -1.16, respectively. Further, the results for the fluorescence slope in test [5] and in test [7] were -0.426 (inactive) and 0.00455 (inactive), respectively. Also, in [6], the NADPH fluorescence slope is -5.9e-05 (inactive). The call in [8] was inactive.

For the compound `Cc1cc(C)c(S(=O)(=O)O)c(C)n1`, the cell count in test [1] was 533. In addition, the inhibition in [1] is -13.8% (inactive); in test [2] it was 6.7% (inactive); in test [4], -5.95% (inactive); in test [9] it was -7.08% (inactive). The compound also gave a nuclei count in test [2] of 203%. Also, the z-score in [3] (setting [10]) is -0.302; in [3] (setting [11]) it was 0.575; in test [3] (setting [12]), 0.985. The fluorescence slope in test [5] was -0.393 (inactive); in test [7] it was 0.00523 (inactive). The NADPH fluorescence slope in [6] is -4.7e-05 (inactive). The compound was classed as inactive in test [8].

`Cn1ccnc1C(O)c1ccc(OCc2ccccc2)cc1` (stereo unspecified): the cell count in test [1] was 473. Moreover, the inhibition in test [1] was -1.1% (inactive); in test [2] it was -18.4% (inactive); in test [4], 7.42% (inactive); in test [9], -11.2% (inactive). The nuclei count in test [2] amounted to 113%. Besides, the z-score was -3.29 in test [3] (setting [10]), 1.73 in test [3] (setting [11]) and -0.207 in test [3] (setting [12]). Moreover, the fluorescence slope in test [5] was -0.487 (inactive); in test [7], 0.00541 (inactive). Also, the NADPH fluorescence slope in test [6] was -0.000123 (inactive). Also, the compound was called inactive in [8].

`Cc1cccc(-n2ncc3c(NCCN4CCOCC4)ncnc32)c1`: the cell count in test [1] was 596. Besides, the inhibition in test [1] was -8.2% (inactive); in [2] it was 0.1% (inactive); in test [4], -2.59% (inactive); in [9], 34% (inactive). The compound also displayed a nuclei count in test [2] of 156%. Besides, the z-score in [3] (setting [10]) was -0.984; in test [3] (setting [11]), 1.25; in test [3] (setting [12]), -0.89. Further, the results for the fluorescence slope in [5] and in test [7] were -0.397 (inactive) and 0.00826 (inactive), respectively. Besides, the NADPH fluorescence slope in [6] is -2.6e-05 (inactive). Further, in [8], the outcome was inactive.

Turning to `CCC(NC(=O)Nc1ncccc1C)(C(F)(F)F)C(F)(F)F`, in [1], the cell count was determined as 612. The inhibition in test [1] was 5.3% (inactive); in test [2], -36.6% (inactive); in [4], 20.2% (inactive); in test [9], 35.4% (inactive). The compound also showed a nuclei count in test [2] of 104%. For the same compound, the z-score is 1.12 in test [3] (setting [10]), 0.397 in test [3] (setting [11]) and -1.61 in test [3] (setting [12]). The figures for the fluorescence slope in test [5] and in [7] were -0.508 (inactive) and 0.00598 (inactive), respectively. The NADPH fluorescence slope in test [6] is -1.7e-05 (inactive). For the same compound, in test [8], the compound was classed as inactive.
